These results are taken from ChEMBL document CHEMBL1140409, “Discovery of potent, nonsystemic apical sodium-codependent bile acid transporter inhibitors (Part 2)” (J Med Chem, 2005).

What is called IC50 is the concentration at which inhibition is half-maximal.

Tested on in the first series: not listed separately
Kind of series: Amount (dissolved in aqueous Tween-80) in bile of rat was determined by fecal bile acid content for 45 min in a 37 degree C. Type of series: ADME, tissue-based, Feces. The note with it: in vivo, 0.75 h. Further details: concentration or dose not given beside the values. The method, boiled down:
(§1)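 Male Wistar rats (275–300 g) were gavaged once each morning for 4 days at 5, 0.2 or 0.04 mpk in aqueous 0.2% (v/v) Tween-80 (2 mL/kg). Feces from the final 48 h were homogenized in twice their weight of water. Homogenate was diluted in butanol/water (2:0.6), extracted 45 min at 37 °C, centrifuged, and bile acids (μmol/day) measured enzymatically. Scores compared against a reference analogue at 0.04 mg/kg.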
Compound `CCCCC1(CCCC)CS(=O)(=O)c2ccc(N(C)C)cc2[C@@H](c2ccc(OCC(=O)NCC(=O)O)cc2)[C@H]1O` yielded an Activity of 7.14%.

For `CCCCC1(CCCC)CS(=O)(=O)c2ccc(N(C)C)cc2[C@@H](c2ccc(OCCC[N+]34CCN(CC3)CC4)cc2)[C@H]1O`, the Activity came out at 0.21%.

`CCCCC1(CCCC)CS(=O)(=O)c2ccc(N(C)C)cc2[C@@H](c2ccc(OCCCC[N+]34CCN(CC3)CC4)cc2)[C@H]1O` yielded an Activity of 0.12%.

Turning to `CCCCC1(CCCC)CS(=O)(=O)c2ccc(N(C)C)cc2[C@@H](c2ccc(OCc3ccc(CN(CC(=O)O)CC(=O)O)cc3)cc2)[C@H]1O`, the Activity is given as 0.12%.

Tested on in the next series: not listed separately
Kind of series: Efficacy to increase fecal bile acid excretion; + is more efficacious. Type of series: ADME, tissue-based, Feces. The note with it: rat. The essentials:
as §1
Regarding `CCCCC1(CCCC)CS(=O)(=O)c2ccc(N(C)C)cc2[C@@H](c2ccc(OCC(=O)NCC(=O)O)cc2)[C@H]1O`, the Efficacy result is “More efficacious than analogue 2”.

As to `CCCCC1(CCCC)CS(=O)(=O)c2ccc(N(C)C)cc2[C@@H](c2ccc(OCCC[N+]34CCN(CC3)CC4)cc2)[C@H]1O`, the Efficacy result is listed as “More efficacious than analogue 2”.

For the compound `CCCCC1(CCCC)CS(=O)(=O)c2ccc(N(C)C)cc2[C@@H](c2ccc(OCCCC[N+]34CCN(CC3)CC4)cc2)[C@H]1O`, the Efficacy result is “More efficacious than analogue 2”.

The next series concerns the target T1, Ileal sodium/bile acid cotransporter (Homo sapiens, UniProt Q12908).
T1 sequence (Q12908 whole entry): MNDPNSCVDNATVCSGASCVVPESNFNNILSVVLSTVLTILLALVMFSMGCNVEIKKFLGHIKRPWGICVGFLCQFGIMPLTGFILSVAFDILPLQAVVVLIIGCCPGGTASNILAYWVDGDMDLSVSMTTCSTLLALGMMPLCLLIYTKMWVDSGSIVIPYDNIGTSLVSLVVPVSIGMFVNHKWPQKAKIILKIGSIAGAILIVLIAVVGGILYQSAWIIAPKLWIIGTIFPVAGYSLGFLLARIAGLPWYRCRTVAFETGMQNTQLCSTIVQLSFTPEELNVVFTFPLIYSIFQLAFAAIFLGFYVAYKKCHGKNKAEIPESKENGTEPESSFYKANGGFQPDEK
Kind of series: In vitro inhibition of ASBT mediated uptake of [14C]taurocholate (5 uM) in baby hamster cells expressing human IBAT. Type of series: cell-based.
Details: not given
Regarding `CCCCC1(CCCC)CS(=O)(=O)c2ccc(N(C)C)cc2[C@@H](c2ccc(CO)cc2)[C@H]1O` (racemic), the IC50 was found to be 11 nM.

In turn, `CCCCC1(CCCC)CS(=O)(=O)c2ccc(N(C)C)cc2[C@@H](c2cccs2)[C@H]1O` (racemic) came in with a half-maximal inhibitory concentration (IC50) of 30 nM.

`CCCCC1(CCCC)CS(=O)(=O)c2ccc(N(C)C)cc2[C@@H](c2cccc(CN(C)C)c2)[C@H]1O` (racemic) came in with an IC50 of 47 nM.

Compound `CCCCC1(CCCC)CS(=O)(=O)c2ccc(N(C)C)cc2[C@@H](c2cccc(OCC[N+](CC)(CC)CC)c2)[C@H]1O` returned an IC50 of 7 nM.

Take `CCCCC1(CCCC)CS(=O)(=O)c2ccc(N(C)C)cc2[C@@H](c2ccc(OC)cc2)[C@H]1O` (racemic): the midpoint of inhibition, the IC50, lay at 6.8 nM.

Consider `CCCCC1(CCCC)CS(=O)(=O)c2ccc(N(C)C)cc2[C@@H](c2ccccn2)[C@H]1O` (racemic), for which 5 nM corresponded to half-maximal inhibition (IC50).

The compound `CCCCC1(CCCC)CS(=O)(=O)c2ccc(N(C)C)cc2[C@@H](c2ccc(OC)c(OC)c2)[C@H]1O` (racemic) yielded an IC50 of 20 nM.

Take `CCCCC1(CCCC)CS(=O)(=O)c2ccc(N(C)C)cc2[C@@H](c2cccc(NC(=O)CCCC[N+](CC)(CC)CC)c2)[C@H]1O`: half-maximal inhibition (IC50) was put at 0.76 nM.

`CCCCC1(CCCC)CS(=O)(=O)c2ccc(N(C)C)cc2[C@@H](c2ccc(CN(CC)CC)cc2)[C@H]1O` (racemic) showed an IC50 of 930 nM.

In the case of `CCCCC1(CCCC)CS(=O)(=O)c2ccc(N(C)C)cc2[C@@H](c2ccc(C[n+]3ccccc3)cc2)[C@H]1O` (racemic), the IC50 came out at 850 nM.

Compound `CCCCC1(CCCC)CS(=O)(=O)c2ccc(N(C)C)cc2[C@@H](c2cccc(OC)c2)[C@H]1O` (racemic) registered an IC50 of 11 nM.

The compound `CCCCC1(CCCC)CS(=O)(=O)c2ccc(N(C)C)cc2[C@@H](c2ccc(C(=O)O)cc2)[C@H]1O` (racemic) displayed an IC50 of 320 nM.

Regarding `CCCCC1(CCCC)CS(=O)(=O)c2ccc(N(C)C)cc2[C@@H](c2ccc3cc(O)ccc3c2)[C@H]1O` (racemic), half-maximal inhibition (IC50) was put at 17 nM.

`CCCCC1(CCCC)CS(=O)(=O)c2ccc(N(C)C)cc2[C@@H](c2ccc(OCCOCCOCC[N+]34CCN(CC3)CC4)cc2)[C@H]1O`: the IC50 is 4 nM.

Regarding `CCCCC1(CCCC)CS(=O)(=O)c2ccc(N(C)C)cc2[C@@H](c2ccc(SC)cc2)[C@H]1O` (racemic), the IC50 worked out at 42 nM.

`CCCCC1(CCCC)CS(=O)(=O)c2ccc(N(C)C)cc2[C@@H](c2cccnc2)[C@H]1O` (racemic) showed an IC50 of 7.5 nM.

On to `CCCCC1(CCCC)CS(=O)(=O)c2ccc(N(C)C)cc2[C@@H](c2ccc(OCc3ccncc3)cc2)[C@H]1O`, for which inhibition was half-maximal at 28 nM (IC50).

On to `CCCCC1(CCCC)CS(=O)(=O)c2ccc(N(C)C)cc2[C@@H](c2ccc(OCCCCCN(CC)CC)cc2)[C@H]1O`, for which the IC50 was found to be 16 nM.

`CCCCC1(CCCC)CS(=O)(=O)c2ccc(N(C)C)cc2[C@@H](c2cccc(OCCN(CC)CC)c2)[C@H]1O` gave an IC50 of 45 nM.

Consider `CCCCC1(CCCC)CS(=O)(=O)c2ccc(N(C)C)cc2[C@@H](c2ccc(OCCOCCOCCN(CCO)CCO)cc2)[C@H]1O`, for which it took 9 nM to reach half-maximal inhibition (IC50).

With `CCCCC1(CCCC)CS(=O)(=O)c2ccc(N(C)C)cc2[C@@H](c2cccc(Nc3cc[n+](C)cc3)c2)[C@H]1O`, the IC50 is 2 nM.

As for `CCCCC1(CCCC)CS(=O)(=O)c2ccc(N(C)C)cc2[C@@H](c2cccc3ccccc23)[C@H]1O` (racemic), it took 620 nM to reach half-maximal inhibition (IC50).

`CCCCC1(CCCC)CS(=O)(=O)c2ccc(N(C)C)cc2[C@@H](c2ccc(OCC[N+](C)(C)C)cc2)[C@H]1O` showed an IC50 of 260 nM.

`CCCCC1(CCCC)CS(=O)(=O)c2ccc(N(C)C)cc2[C@@H](c2ccc(OCCOCC[N+](CC)(CC)CC)cc2)[C@H]1O` showed an IC50 of 5.7 nM.

Turning to `CCCCC1(CCCC)CS(=O)(=O)c2ccc(N(C)C)cc2[C@@H](c2cccc(O)c2)[C@H]1O` (racemic), the IC50 amounted to 7.3 nM.

For `CCCCC1(CCCC)CS(=O)(=O)c2ccc(N(C)C)cc2[C@@H](c2cccc(C(=O)OC)c2)[C@H]1O` (racemic), the IC50 amounted to 7 nM.

Regarding `CCCCC1(CCCC)CS(=O)(=O)c2ccc(N(C)C)cc2[C@@H](c2cccc(Nc3ccncc3)c2)[C@H]1O`, the IC50 turned out to be 52 nM.

Compound `CCCCC1(CCCC)CS(=O)(=O)c2ccc(N(C)C)cc2[C@@H](c2cccc(N)c2)[C@H]1O` (racemic) had an IC50 of 2 nM.

Take `CCCCC1(CCCC)CS(=O)(=O)c2ccc(N(C)C)cc2[C@@H](c2ccsc2)[C@H]1O` (racemic): the 50% inhibitory concentration (IC50) was 5 nM.

`CCCCC1(CCCC)CS(=O)(=O)c2ccc(N(C)C)cc2[C@@H](c2ccc(C(=O)OC)cc2)[C@H]1O` (racemic) had an IC50 of 41 nM.

As to `CCCCC1(CCCC)CS(=O)(=O)c2ccc(N(C)C)cc2[C@@H](c2ccc(OCCN(C)C)cc2)[C@H]1O`, the IC50 is 340 nM.

In the case of `CCCCC1(CCCC)CS(=O)(=O)c2ccc(N(C)C)cc2[C@@H](c2ccc(C[N+](C)(C)C)cc2)[C@H]1O` (racemic), the IC50 is 8800 nM.

In the case of `CCCCC1(CCCC)CS(=O)(=O)c2ccc(N(C)C)cc2[C@@H](c2ccc(O)c(O)c2)[C@H]1O` (racemic), inhibition was half-maximal at 9.5 nM (IC50).

On to `CCCCC1(CCCC)CS(=O)(=O)c2ccc(N(C)C)cc2[C@@H](c2ccc(O)cc2)[C@H]1O` (racemic), for which the midpoint of inhibition, the IC50, lay at 2.2 nM.

In turn, `CCCCC1(CCCC)CS(=O)(=O)c2ccc(N(C)C)cc2[C@@H](c2ccc(OCc3cc[n+](CC)cc3)cc2)[C@H]1O` registered an IC50 of 6 nM.

On to `CCCCC1(CCCC)CS(=O)(=O)c2ccc(N(C)C)cc2[C@@H](c2cccc(C[n+]3ccccc3)c2)[C@H]1O` (racemic), for which the IC50 was 7.5 nM.

`CCCCC1(CCCC)CS(=O)(=O)c2ccc(N(C)C)cc2[C@@H](c2ccc(OCCOCCOCC[N+](C)(C)C)cc2)[C@H]1O`: the IC50 was found to be 4 nM.

Compound `CCCCC1(CCCC)CS(=O)(=O)c2ccc(N(C)C)cc2[C@@H](c2ccncc2)[C@H]1O` (racemic) yielded an IC50 of 8 nM.

`CCCCC1(CCCC)CS(=O)(=O)c2ccc(N(C)C)cc2[C@@H](c2ccc(OCCOCC[N+]34CCN(CC3)CC4)cc2)[C@H]1O` registered an IC50 of 8.5 nM.

For `CCCCC1(CCCC)CS(=O)(=O)c2ccc(N(C)C)cc2[C@@H](c2ccc(C[N+](CC)(CC)CC)cc2)[C@H]1O` (racemic), the IC50 worked out at 5500 nM.

Regarding `CCCCC1(CCCC)CS(=O)(=O)c2ccc(N(C)C)cc2[C@@H](c2cccc(CS(=O)(=O)O)c2)[C@H]1O` (racemic), the IC50 came out at 3.7 nM.

In the case of `CCCCC1(CCCC)CS(=O)(=O)c2ccc(N(C)C)cc2[C@@H](c2cccc(NCC(=O)NCC(=O)O)c2)[C@H]1O`, the IC50 was 0.3 nM.

Compound `CCCCC1(CCCC)CS(=O)(=O)c2ccc(N(C)C)cc2[C@@H](c2ccc[n+](C)c2)[C@H]1O` (racemic) showed an IC50 of 220 nM.

For the compound `CCCCC1(CCCC)CS(=O)(=O)c2ccc(N(C)C)cc2[C@@H](c2ccc(OCCOCCOCCN3CCCN(C)CCN(C)CCCN(C)CC3)c(F)c2)[C@H]1O`, it took 3 nM to reach half-maximal inhibition (IC50).

Regarding `CCCCC1(CCCC)CS(=O)(=O)c2ccc(N(C)C)cc2[C@@H](c2ccc(OCCCCC[N+]34CCN(CC3)CC4)cc2)[C@H]1O`, inhibition was half-maximal at 0.5 nM (IC50).

In the case of `CCCCC1(CCCC)CS(=O)(=O)c2ccc(N(C)C)cc2[C@@H](c2ccc(OCCCCC[N+](CC)(CC)CC)cc2)[C@H]1O`, the IC50 came out at 2 nM.

Compound `CCCCC1(CCCC)CS(=O)(=O)c2ccc(N(C)C)cc2[C@@H](c2cccc(C[N+](C)(C)C)c2)[C@H]1O` returned an IC50 of 67 nM.

`CCCCC1(CCCC)CS(=O)(=O)c2ccc(N(C)C)cc2[C@@H](c2ccc(OC)c(F)c2)[C@H]1O` (racemic) showed an IC50 of 3.6 nM.

Regarding `CCCCC1(CCCC)CS(=O)(=O)c2ccc(N(C)C)cc2[C@@H](c2ccc(OCCOCCOCCN(CC)CC)cc2)[C@H]1O`, the IC50 stood at 30 nM.

`CCCCC1(CCCC)CS(=O)(=O)c2ccc(N(C)C)cc2[C@@H](c2ccc(C(C)(C)C)cc2)[C@H]1O` (racemic) registered an IC50 of 1000 nM.

The compound `CCCCC1(CCCC)CS(=O)(=O)c2ccc(N(C)C)cc2[C@@H](c2ccc3cc(OC)ccc3c2)[C@H]1O` (racemic) came in with an IC50 of 75 nM.

Regarding `CCCCC1(CCCC)CS(=O)(=O)c2ccc(N(C)C)cc2[C@@H](c2ccc(F)c(F)c2)[C@H]1O` (racemic), the IC50 turned out to be 22 nM.

Turning to `CCCCC1(CCCC)CS(=O)(=O)c2ccc(N(C)C)cc2[C@@H](c2cccc(OCCCCC[N+](CC)(CC)CC)c2)[C@H]1O`, the midpoint of inhibition, the IC50, lay at 2 nM.

Consider `CCCCC1(CCCC)CS(=O)(=O)c2ccc(N(C)C)cc2[C@@H](c2cccc(CO)c2)[C@H]1O` (racemic), for which the IC50 was 4.5 nM.
